Drawing on ChEMBL document CHEMBL2010797, “Exploring aigialomycin d and its analogues as protein kinase inhibitors for cancer targets” (ACS Med Chem Lett, 2011), this text covers IC50, Activity and Kd for one molecule.

In assay [1] the target is MAP kinase-interacting serine/threonine-protein kinase 1 (Homo sapiens, UniProt Q9BUB5). Briefly: Inhibition of MNK1.
The target of assay [2] is T1, Serine/threonine-protein kinase PLK4 (Homo sapiens) (UniProt O00444).
T1 sequence (whole entry): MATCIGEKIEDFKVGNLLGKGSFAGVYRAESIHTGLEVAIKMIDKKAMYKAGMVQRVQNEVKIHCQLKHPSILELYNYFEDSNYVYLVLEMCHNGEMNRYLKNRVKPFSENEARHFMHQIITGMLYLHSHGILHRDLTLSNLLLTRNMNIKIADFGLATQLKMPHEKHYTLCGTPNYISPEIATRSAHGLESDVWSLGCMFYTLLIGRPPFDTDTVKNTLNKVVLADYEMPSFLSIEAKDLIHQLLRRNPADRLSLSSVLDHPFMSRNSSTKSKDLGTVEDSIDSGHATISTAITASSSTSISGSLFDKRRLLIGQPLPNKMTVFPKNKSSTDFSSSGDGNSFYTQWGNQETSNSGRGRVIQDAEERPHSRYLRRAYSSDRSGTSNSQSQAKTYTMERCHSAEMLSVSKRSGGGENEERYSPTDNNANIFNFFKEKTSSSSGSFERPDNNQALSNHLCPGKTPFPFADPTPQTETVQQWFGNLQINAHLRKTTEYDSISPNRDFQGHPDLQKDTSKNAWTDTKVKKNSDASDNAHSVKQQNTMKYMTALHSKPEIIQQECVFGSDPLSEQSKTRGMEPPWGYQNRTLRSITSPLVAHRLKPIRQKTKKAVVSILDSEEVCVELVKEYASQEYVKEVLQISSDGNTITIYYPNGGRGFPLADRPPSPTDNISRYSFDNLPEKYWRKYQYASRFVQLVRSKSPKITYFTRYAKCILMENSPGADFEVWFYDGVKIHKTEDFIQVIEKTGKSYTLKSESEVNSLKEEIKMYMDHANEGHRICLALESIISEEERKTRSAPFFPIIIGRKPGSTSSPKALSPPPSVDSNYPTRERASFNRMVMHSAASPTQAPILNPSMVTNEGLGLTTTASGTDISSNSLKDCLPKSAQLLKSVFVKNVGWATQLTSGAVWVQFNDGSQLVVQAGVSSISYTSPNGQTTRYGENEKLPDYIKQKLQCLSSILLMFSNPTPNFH
Briefly: Inhibition of PLK4 assessed as enzyme activity at 10 uM relative to control. Further details: scale not given: the % may be the effect or the level left. The procedure, abridged:
(§1)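 Single-point test at 10 μM in a 96-kinase screening panel. Reported as % of a DMSO negative control, where a lower value means stronger inhibition.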

For assay [3], the target named is T2, Protein kinase C epsilon type (Homo sapiens) (UniProt Q02156).
T2 sequence (whole entry): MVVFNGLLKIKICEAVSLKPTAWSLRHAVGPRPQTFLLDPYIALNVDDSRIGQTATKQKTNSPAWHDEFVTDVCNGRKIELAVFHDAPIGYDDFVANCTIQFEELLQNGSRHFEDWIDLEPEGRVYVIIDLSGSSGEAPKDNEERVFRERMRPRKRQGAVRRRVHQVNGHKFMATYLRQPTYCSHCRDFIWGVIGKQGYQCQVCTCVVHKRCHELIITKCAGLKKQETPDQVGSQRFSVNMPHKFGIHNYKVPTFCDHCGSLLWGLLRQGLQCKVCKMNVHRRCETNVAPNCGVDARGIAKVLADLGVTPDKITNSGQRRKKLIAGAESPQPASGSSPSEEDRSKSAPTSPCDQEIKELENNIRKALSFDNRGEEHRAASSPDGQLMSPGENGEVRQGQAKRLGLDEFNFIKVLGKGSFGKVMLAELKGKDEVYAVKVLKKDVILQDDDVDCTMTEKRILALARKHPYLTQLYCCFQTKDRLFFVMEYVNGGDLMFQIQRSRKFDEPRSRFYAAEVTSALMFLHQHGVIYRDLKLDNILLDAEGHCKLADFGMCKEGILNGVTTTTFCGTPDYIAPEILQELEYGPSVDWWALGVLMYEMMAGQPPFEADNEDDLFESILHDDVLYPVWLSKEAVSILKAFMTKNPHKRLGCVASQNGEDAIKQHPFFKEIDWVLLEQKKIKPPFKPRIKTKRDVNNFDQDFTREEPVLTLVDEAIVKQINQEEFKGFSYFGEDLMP
Briefly: Inhibition of PRKCE assessed as enzyme activity at 10 uM relative to control. Further details: scale not given: the % may be the effect or the level left. The procedure, abridged: as §1

Assay [4] concerns the target MAP kinase-interacting serine/threonine-protein kinase 2 (Homo sapiens, UniProt Q9HBH9). Briefly: Inhibition of MNK2.
The target in assay [5] is Cyclin-dependent kinase 5 (Homo sapiens, UniProt Q00535). Briefly: Inhibition of CDK5.
Assay [6] deals with Cyclin-dependent kinase 2/cyclin A (Homo sapiens, UniProt P24941). Briefly: Inhibition of CDK2/cyclin A using 5-FAM-GGGPATPKKAKKL-COOH as substrate after 1 hr by IMAP assay. The class given is protein-complex assay. In short, it runs like this:
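IMAP fluorescence-polarization assay on CDK2/cyclin A. IC50 taken from dose–response curves, given as average ± SD of three independent experiments, or the mean of two for one compound.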

The target in assay [7] is Receptor-type tyrosine-protein kinase FLT3 (Homo sapiens) (UniProt P36888). Briefly: Inhibition of FLT3 assessed as enzyme activity at 10 uM relative to control. The arrangement: scale not given: the % may be the effect or the level left. In short, it runs like this:
as §1

In assay [8] the target is T3, Tyrosine-protein kinase receptor UFO (Homo sapiens, UniProt P30530).
T3 sequence (P30530 whole entry): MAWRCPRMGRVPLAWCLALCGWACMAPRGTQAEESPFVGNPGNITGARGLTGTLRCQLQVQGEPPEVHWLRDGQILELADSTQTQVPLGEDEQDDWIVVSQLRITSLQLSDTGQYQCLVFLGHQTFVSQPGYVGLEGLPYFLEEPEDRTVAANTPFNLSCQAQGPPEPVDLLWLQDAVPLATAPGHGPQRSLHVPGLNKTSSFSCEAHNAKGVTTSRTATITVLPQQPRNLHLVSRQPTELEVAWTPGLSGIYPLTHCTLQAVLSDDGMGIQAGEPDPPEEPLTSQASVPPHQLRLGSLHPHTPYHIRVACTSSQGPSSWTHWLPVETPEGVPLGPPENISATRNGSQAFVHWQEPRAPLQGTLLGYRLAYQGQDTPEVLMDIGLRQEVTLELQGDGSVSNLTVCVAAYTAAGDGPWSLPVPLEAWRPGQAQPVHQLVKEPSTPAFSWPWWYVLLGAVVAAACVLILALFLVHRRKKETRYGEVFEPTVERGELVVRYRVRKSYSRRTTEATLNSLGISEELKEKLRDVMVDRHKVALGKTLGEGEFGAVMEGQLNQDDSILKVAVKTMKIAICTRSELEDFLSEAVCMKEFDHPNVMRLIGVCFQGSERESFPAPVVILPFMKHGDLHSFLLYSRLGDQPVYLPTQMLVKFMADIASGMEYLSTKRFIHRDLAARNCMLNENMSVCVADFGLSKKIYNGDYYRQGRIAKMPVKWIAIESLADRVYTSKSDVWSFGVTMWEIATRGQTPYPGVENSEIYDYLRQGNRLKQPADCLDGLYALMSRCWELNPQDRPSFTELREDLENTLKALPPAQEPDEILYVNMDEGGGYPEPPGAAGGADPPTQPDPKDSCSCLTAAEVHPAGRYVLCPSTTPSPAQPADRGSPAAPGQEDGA
Briefly: Inhibition of AXL.

Chain of Cyclin-dependent kinase 5 (Q00535 whole entry): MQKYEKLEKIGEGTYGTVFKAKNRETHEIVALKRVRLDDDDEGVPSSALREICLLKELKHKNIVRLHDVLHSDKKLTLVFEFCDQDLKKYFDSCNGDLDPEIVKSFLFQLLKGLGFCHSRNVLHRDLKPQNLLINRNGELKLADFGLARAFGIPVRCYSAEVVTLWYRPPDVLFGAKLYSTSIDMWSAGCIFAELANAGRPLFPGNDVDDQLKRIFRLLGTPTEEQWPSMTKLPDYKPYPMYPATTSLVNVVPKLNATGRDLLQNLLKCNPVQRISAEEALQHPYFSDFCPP
Chain of Receptor-type tyrosine-protein kinase FLT3 (Homo sapiens) (P36888 whole entry): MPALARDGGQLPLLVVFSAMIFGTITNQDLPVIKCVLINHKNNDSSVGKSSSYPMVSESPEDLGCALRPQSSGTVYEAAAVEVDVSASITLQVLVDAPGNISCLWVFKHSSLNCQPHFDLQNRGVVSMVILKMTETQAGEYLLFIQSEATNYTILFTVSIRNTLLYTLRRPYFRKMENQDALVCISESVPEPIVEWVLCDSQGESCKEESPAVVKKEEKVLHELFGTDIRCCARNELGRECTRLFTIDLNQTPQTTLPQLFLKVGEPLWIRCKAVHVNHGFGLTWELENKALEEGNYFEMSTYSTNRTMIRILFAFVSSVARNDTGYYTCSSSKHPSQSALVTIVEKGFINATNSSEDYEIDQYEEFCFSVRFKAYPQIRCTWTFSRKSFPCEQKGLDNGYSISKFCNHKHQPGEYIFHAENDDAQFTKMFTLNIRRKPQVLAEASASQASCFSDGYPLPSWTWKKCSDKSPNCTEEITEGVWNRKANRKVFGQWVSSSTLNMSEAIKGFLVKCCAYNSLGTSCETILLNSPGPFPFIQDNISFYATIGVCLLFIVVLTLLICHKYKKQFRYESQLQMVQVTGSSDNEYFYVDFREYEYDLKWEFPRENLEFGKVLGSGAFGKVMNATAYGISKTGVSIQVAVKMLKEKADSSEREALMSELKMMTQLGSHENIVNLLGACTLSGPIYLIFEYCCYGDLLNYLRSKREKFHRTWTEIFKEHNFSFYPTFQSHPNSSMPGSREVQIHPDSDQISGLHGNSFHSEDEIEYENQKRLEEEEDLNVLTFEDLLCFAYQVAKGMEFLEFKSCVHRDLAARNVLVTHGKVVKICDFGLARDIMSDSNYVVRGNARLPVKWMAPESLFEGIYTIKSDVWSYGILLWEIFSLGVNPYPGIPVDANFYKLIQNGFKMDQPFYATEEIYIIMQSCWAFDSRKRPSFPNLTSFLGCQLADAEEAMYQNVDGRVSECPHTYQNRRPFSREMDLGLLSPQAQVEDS
Chain of MAP kinase-interacting serine/threonine-protein kinase 2 (Q9HBH9 whole entry): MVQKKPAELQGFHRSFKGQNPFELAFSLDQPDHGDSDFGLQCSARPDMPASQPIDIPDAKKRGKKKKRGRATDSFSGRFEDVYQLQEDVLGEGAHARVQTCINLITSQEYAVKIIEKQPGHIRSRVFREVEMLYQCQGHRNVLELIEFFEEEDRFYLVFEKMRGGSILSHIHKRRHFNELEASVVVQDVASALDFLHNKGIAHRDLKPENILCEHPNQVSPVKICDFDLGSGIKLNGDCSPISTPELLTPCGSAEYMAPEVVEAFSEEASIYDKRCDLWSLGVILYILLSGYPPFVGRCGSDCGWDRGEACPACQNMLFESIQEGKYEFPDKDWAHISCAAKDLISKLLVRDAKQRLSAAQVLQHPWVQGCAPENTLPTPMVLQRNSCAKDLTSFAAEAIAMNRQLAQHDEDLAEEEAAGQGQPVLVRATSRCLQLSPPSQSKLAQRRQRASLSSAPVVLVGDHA
Chain of MAP kinase-interacting serine/threonine-protein kinase 1 (Q9BUB5 whole entry): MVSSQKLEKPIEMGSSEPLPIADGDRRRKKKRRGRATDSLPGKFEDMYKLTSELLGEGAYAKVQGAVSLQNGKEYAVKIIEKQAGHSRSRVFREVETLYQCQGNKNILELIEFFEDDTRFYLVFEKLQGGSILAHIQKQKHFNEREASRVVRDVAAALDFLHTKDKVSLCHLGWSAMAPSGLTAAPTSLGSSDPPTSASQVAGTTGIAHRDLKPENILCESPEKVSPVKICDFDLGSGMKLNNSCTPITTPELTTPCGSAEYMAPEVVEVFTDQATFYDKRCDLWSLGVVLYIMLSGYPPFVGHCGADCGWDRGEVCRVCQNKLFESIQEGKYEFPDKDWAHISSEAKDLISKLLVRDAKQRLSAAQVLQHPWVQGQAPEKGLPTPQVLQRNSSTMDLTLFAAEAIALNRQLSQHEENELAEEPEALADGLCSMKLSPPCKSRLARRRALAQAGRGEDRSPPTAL

In the case of `C[C@H]1C/C=C/[C@@H](O)[C@@H](O)CC/C=C/c2cc(O)cc(O)c2C(=O)O1` [AIGIALOMYCIN D], the IC50 (in general, the concentration that inhibits the measured activity by half) came out at 40 µM in assay [1], 6 µM in assay [5] and 21 µM in assay [6]. For the same molecule, the Activity turned out to be 9.6% in assay [2], 7.2% in assay [3] and 7.1% in assay [7]. The Kd (as a rule, the free concentration of one partner at which half of the binding sites on the other are occupied at equilibrium, for simple one-to-one binding) in assay [4] is 0.16 µM; in assay [8], 1 µM.
